Target: CYP2E1 (Homo sapiens, UniProt P05181)
Assay: CYP inhibition, pooled human liver microsomes
Assay type: in vitro ADME
Conditions: 0.33–99.2 μM, co‐ and pre‐incubation
Outline: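 The rate of metabolite formation was measured; testosterone was one CYP3A4 substrate. Controls: solvent vehicle, enzyme-selective inhibitors, mechanism-based inhibitors. Analysis by HPLC with online radio-detection or LC/MS/MS.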

Sequence of CYP2E1 (P05181 whole entry): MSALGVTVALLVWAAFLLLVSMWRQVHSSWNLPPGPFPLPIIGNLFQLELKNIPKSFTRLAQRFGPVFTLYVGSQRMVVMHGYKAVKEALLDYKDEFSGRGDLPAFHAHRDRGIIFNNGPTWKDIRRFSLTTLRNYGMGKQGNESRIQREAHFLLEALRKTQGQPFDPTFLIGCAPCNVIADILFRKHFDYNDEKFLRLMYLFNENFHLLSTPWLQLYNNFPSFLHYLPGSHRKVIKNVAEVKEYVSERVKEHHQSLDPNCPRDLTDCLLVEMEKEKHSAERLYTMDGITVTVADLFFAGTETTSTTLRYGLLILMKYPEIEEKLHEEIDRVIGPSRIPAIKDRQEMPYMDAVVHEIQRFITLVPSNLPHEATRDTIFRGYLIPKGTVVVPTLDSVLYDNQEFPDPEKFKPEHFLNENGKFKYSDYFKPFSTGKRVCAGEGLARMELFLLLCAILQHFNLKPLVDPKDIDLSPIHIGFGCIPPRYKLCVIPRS

For `CN(C(=O)n1cnc(-c2ccc[n+]([O-])c2)c1)C1CCCCC1` [BIA 10‐2474, 3‐(1‐(cyclohexyl (methyl)carbamoyl)‐1H‐imidazol‐4‐yl)pyridine 1‐oxide], the “inhibitory effect on CYP2E1” value was “did not exhibit any inhibitory effects”.
